The text below walks through data of PubChem BioAssay AID804 (SRMLSC, 2007).

The campaign covered roughly 140,000 compounds. About 710 (0.51%) were called active. The sample as a whole holds a higher share of actives than the screen did. Values without a mark were called inactive.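 Rule for the calls: active = inhibition above a set limit, 3 SD over the mean compound inhibition (cut at about 44% in these data); inactive = the rest.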

The test can be described thus: BB579 yeast growth reduction, restrictive medium – S. cerevisiae, yeast lifespan-shortening project, primary screen (AID 804). Particulars: OD615, 48 h, at 10 µM, hits give high values. In outline: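 System: Saccharomyces cerevisiae DeaD strain BB579, replicative lifespan model yeast | Buffer or medium: Restrictive glucose-based CSMM-D medium | Times: 4 h preincubation and 48 h exposure at 30 °C | Detection: OD615 turbidity measurement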
In the case of `O=C(Nc1ccccc1)OCc1cc(-c2ccc(Cl)cc2)on1`, the inhibition (as a rule, the drop in the measured response relative to a control, in per cent) is -39.2%.

For `Fc1ccc2c(c1)C(c1cccnc1)=NNC(c1cccs1)=N2`, the inhibition is -47.9%.

As for `COc1cc(NC(=O)c2ccccc2NS(=O)(=O)c2ccc(Cl)s2)cc(OC)c1`, the inhibition is -5.4%.

Regarding `CC(=O)N1C(C)c2ccccc2C(C)(C)CC12CCCCC2` (stereo unspecified), the inhibition was -16.3%.

With `CCCCOc1ccc(C(=O)NCC(=O)OCC(=O)N2CCN(S(=O)(=O)c3ccc(C)cc3C)CC2)cc1`, the inhibition was -38.7%.

In the case of `CCn1ncc(CNC(=O)C2(C)CC2(Br)Br)c1C` (stereo unspecified), the inhibition was -38.8%.

As for `S=C(NCc1ccc(Cl)cc1)NC1CCCCC1`, the inhibition is -27.3%.

Consider `O=C(Nc1nnc(C2CC2)s1)c1ccccn1`, for which the inhibition is 62% (active).

Consider `CCCc1cc(-c2nc(-c3ccc(C)cc3)cs2)ccn1`, for which the inhibition was 6.88%.

Regarding `CCCCn1c(=S)[nH]c2ccccc2c1=O`, the inhibition was 6.35%.

`COCCn1c(SCC(=O)Nc2ccc3c(c2)CCC3)nc2ccccc2c1=O`: the inhibition is -36.9%.

As for `CCOC(=O)NN1C(=O)c2ccccc2NC1c1ccccc1O` (stereo unspecified), the inhibition was 7.28%.

With `COc1ccc(CCNC(=O)c2ccco2)cc1`, the inhibition was -10.2%.

As for `CCc1c(C)sc(NC(=O)/C=C/c2ccc3c(c2)OCO3)c1C(=O)OC`, the inhibition was -27.2%.

With `Cc1ccc(S(=O)(=O)N(C)C)cc1NC(=O)/C=C/c1cccs1`, the inhibition was -48%.

On to `Cc1cc(C(=O)OC(C)C(=O)Nc2cccc(S(=O)(=O)N3CCOCC3)c2)c(C)o1` (stereo unspecified), for which the inhibition is -42.7%.

For `COC(=O)Cn1c2ccc(C)cc2c2nc(C)sc21`, the inhibition was 43.6% (active).

On to `O=C(Nc1nc(-c2ccc(-c3ccccc3)cc2)cs1)c1cnccn1`, for which the inhibition was -18.9%.

As to `Cc1cc(C)cc(OCC(=O)Nc2nc3ccc([N+](=O)[O-])cc3s2)c1`, the inhibition is -41.2%.

Turning to `NS(=O)(=O)c1ccc(N=Cc2ccc(Br)s2)cc1`, the inhibition is -15%.

Turning to `CCOC(=O)NN1C(=O)c2ccccc2NC1c1cccc(O)c1` (stereo unspecified), the inhibition is 9.36%.

On to `Cc1cccc(NC(=S)N(CCN(C)C)C(C)c2ccco2)c1` (stereo unspecified), for which the inhibition was -21.1%.

On to `COc1ccc(NC(=O)Nc2ccc3nc(C)c(C)nc3c2)cc1`, for which the inhibition was -50.2%.

With `CCOC(=O)C1=C(C)OC(N)=C(C#N)C1c1cncc(-c2ccc(F)cc2)c1` (stereo unspecified), the inhibition is -36.2%.

`COc1cc(/C=C(/NC(=O)c2ccc(Cl)cc2Cl)C(=O)O)cc(OC)c1OC`: the inhibition is -17.4%.

As for `CNc1ccc(NC(C)=O)cc1[N+](=O)[O-]`, the inhibition is -4.52%.

Consider `CCN1/C(=C/c2ccc3ccc(C)cc3[n+]2CC)Sc2ccccc21`, for which the inhibition was 82.5% (active).

Consider `CCSc1nc(C)nc2c1oc1ccccc12`, for which the inhibition is -45.9%.

In the case of `C=CCN(CC=C)S(=O)(=O)c1ccc(C(=O)Nc2nc3c(s2)CCc2ccccc2-3)cc1`, the inhibition was -67.9%.

Regarding `Cc1ccc(C(=O)NCC2CCCO2)o1` (stereo unspecified), the inhibition was -26.6%.

`COc1ccc([C@H]2[C@H](C(C)=O)N3N=Cc4ccccc4C3C23C(=O)OC(C)(C)OC3=O)cc1` (stereo partly specified): the inhibition was -14.6%.

With `Cc1ccc(CCC(=O)Nc2ncc(Cc3cc(Cl)ccc3Cl)s2)o1`, the inhibition was -66.6%.

Take `COc1ccc(S(=O)(=O)N2CN(CCc3ccc(OC)c(OC)c3)c3nc4ccccc4nc32)cc1`: the inhibition was -25.7%.

Take `Cn1c(=O)c(Sc2ccc(Cl)cc2)c(O)c2ccccc21`: the inhibition is -21.7%.

Consider `CN(c1nc2ccccc2n2c(-c3ccco3)nnc12)S(=O)(=O)c1ccccc1`, for which the inhibition was -17.9%.

As for `CCN(CC)c1ccc(S(=O)(=O)N2CCOCC2)cc1NC(=O)CSc1cccc[n+]1[O-]`, the inhibition was 89% (active).

As to `CC1CN/C(=C\C(=O)c2ccc(Br)cc2)C(=O)N1` (stereo unspecified), the inhibition is -42.4%.

On to `CCOc1ccc(/C=N/NC(=O)C(C)Sc2ccccn2)cc1OCC` (stereo unspecified), for which the inhibition is -33.6%.

As for `Cc1ccc(CNC(=O)Cn2c(=O)c3sccc3n(Cc3cccc([N+](=O)[O-])c3)c2=O)cc1`, the inhibition is -44.2%.

Regarding `Oc1c(CN2CCN(c3ccc(F)cc3)CC2)cc(Cl)c2cccnc12`, the inhibition is 99.3% (active).

As for `Cc1occc1C(=O)Nc1nnc(C2CCCCC2)s1`, the inhibition was -32.1%.

Turning to `CCOC(=O)c1cnc(-c2ccccc2)nc1Oc1ccc(C)cc1`, the inhibition was -3.41%.

Consider `Cc1ccc(OCCOCCOc2ccc(Br)cc2/C=N\NC(=O)c2ccncc2)cc1`, for which the inhibition was -32.5%.

As for `CCCCC1N2CC3([N+](=O)[O-])CN1CC([N+](=O)[O-])(C2)C3(C)C` (stereo unspecified), the inhibition was -27.8%.

In the case of `Cc1cc2cc(CNC(=O)c3cccs3)ccc2[nH]1`, the inhibition was -4.49%.

As to `CCS(=O)(=O)N1Cc2ccccc2CC1C(=O)Nc1nc2ccc(F)cc2s1` (stereo unspecified), the inhibition is -23%.

`COC(=O)c1ccccc1NC(=S)NC(=O)c1ccccc1F`: the inhibition was -31.5%.

With `Nc1nc(NC(=O)/C=C/c2ccccc2)nn1-c1ccccc1`, the inhibition was -11.2%.

Turning to `Cc1ccc(SCCC(=O)NC(C(C)C)C(C)C)cc1`, the inhibition was -7.21%.

`Cn1c(CNC(=O)c2ccccc2F)nnc1SCc1ccc(F)cc1`: the inhibition is 6.65%.

Consider `Cc1nn(C)c(C(=O)NNC(=S)NC2CCCCC2)c1Cl`, for which the inhibition is -11.7%.

With `Cc1cc(Br)ccc1NC(=O)C1CCCO1` (stereo unspecified), the inhibition was -21.5%.

Consider `Cc1c(Cl)c([N+](=O)[O-])nn1CCCC(=O)Nc1cc(Cl)ccc1Cl`, for which the inhibition was 2.39%.

Consider `Cn1c(SCC(=O)Nc2cccc(O)c2)nnc1-c1ccc(S(=O)(=O)N2CCOCC2)cc1`, for which the inhibition is 2.85%.

With `CN(Cc1ccccc1)C(=O)COC(=O)c1ccccc1Nc1ccccc1`, the inhibition was -8.71%.

Regarding `COc1cc(Br)cc(/C=N/c2ncn[nH]2)c1O`, the inhibition is 54.7% (active).

As to `CN1CCC(=NNC(=O)c2ccc(N(Cc3ccc(Cl)cc3)S(C)(=O)=O)cc2)CC1`, the inhibition is -8.48%.

As to `O=C(Nc1cccc([N+](=O)[O-])c1)c1ccc2c(c1)OCO2`, the inhibition is -10.3%.

For the compound `CC(Oc1ccc2ccccc2c1)C(=O)NNC(=S)NC(=O)c1ccco1` (stereo unspecified), the inhibition is 98.2% (active).

With `O=C(Cc1coc2ccc3ccccc3c12)NCc1cccs1`, the inhibition is -8.63%.

As for `Clc1cccc(CN2COc3c(cc(Cl)c4cccnc34)C2)c1`, the inhibition was 99.4% (active).

On to `OC(CNCC1CCCO1)Cn1c2ccc(Br)cc2c2cc(Br)ccc21` (stereo unspecified), for which the inhibition was 98.7% (active).

Turning to `Cn1c(-c2ccco2)nc2cc3ccccc3cc21`, the inhibition was 60.5% (active).

Turning to `COc1ccc2nc(/N=C(\N)NC(=O)Nc3ccccc3)nc(C)c2c1`, the inhibition is 68.3% (active).

With `C/C(=N/NC(=O)C1COc2ccccc2O1)c1ccco1` (stereo unspecified), the inhibition is -32.3%.

Take `O=C(Cc1ccc(Cl)c(Cl)c1)Nc1ccc(SC(F)F)cc1`: the inhibition was -39.5%.

In the case of `Cc1scc(C(=O)NNC(=S)NCc2ccccc2)c1C`, the inhibition was -2.5%.

With `CC(Sc1cccc[n+]1[O-])C(=O)Nc1cccc(S(=O)(=O)N2CCOCC2)c1` (stereo unspecified), the inhibition is 95.2% (active).

In the case of `Cn1c(=O)c(C(=O)Nc2ncccn2)c(O)c2ccccc21`, the inhibition was 68.5% (active).

As for `Cc1ccc(Cl)cc1N1CCN(C(=O)c2cccc3c(=O)c(C)c(-c4ccccc4)oc23)CC1`, the inhibition was -11.9%.

As to `CCc1ccc(NC(=O)CC2C(=O)NCCN2C(=S)Nc2ccccc2)cc1` (stereo unspecified), the inhibition was -24.6%.

Turning to `O=[N+]([O-])c1cc(C(F)(F)F)ccc1NN=C1CCCC1`, the inhibition is -8.75%.

Turning to `CC(C)CNC(=S)Nc1ccc(F)cc1`, the inhibition is 14.5%.

Take `O=C(CN1CCN(c2ccc(O)cc2)CC1)Nc1cc(S(=O)(=O)N2CCOCC2)ccc1Cl`: the inhibition was -37.9%.

Consider `COC(=O)C1=C(C)N(C)C(=S)NC1c1ccccc1` (stereo unspecified), for which the inhibition is 8.95%.

In the case of `CCC(NC(=O)c1ccccc1NC(=O)c1ccccc1)C(=O)NNC(=O)CSc1nc2ccccc2o1` (stereo unspecified), the inhibition was -6.61%.

`CCOC(=O)N1CCN(C(=O)c2cc3c(ccc4ccccc43)oc2=O)CC1`: the inhibition was 4.59%.

Regarding `CC(C)(C)C1CCC(=NNC(=O)c2cc(-c3ccccc3)n[nH]2)CC1` (stereo unspecified), the inhibition was -16.9%.

On to `O=C(COC(=O)/C=C/c1cccc(Cl)c1)NCCc1ccccc1`, for which the inhibition was -16.6%.

For the compound `CCN1CCN(C(c2cccnc2)c2cc(Cl)c3cccnc3c2O)CC1` (stereo unspecified), the inhibition is 6.22%.

As to `Cc1ccc(NC(=O)c2sc3nc(N)c(C#N)cc3c2N)cc1`, the inhibition was -23.2%.

Consider `COc1ccccc1CN(C)C(=O)C1(c2ccc(Cl)cc2)CC1`, for which the inhibition is -2.98%.

Consider `CCOc1cc(N2CCOCC2)c(OCC)cc1NC(=O)COc1cccc2cccnc12`, for which the inhibition was 67.1% (active).

In the case of `COc1ccccc1CNC(=O)CN1CCC(n2cnc3cc(F)ccc32)CC1`, the inhibition is -21.9%.

Regarding `CCc1cccc(CC)c1NC(=S)NCc1ccc2[nH]c(C)cc2c1`, the inhibition was 54.3% (active).

Regarding `Oc1c(Cl)cc(Cl)c(Cl)c1Cc1c(O)c(Cl)cc(Cl)c1Cl`, the inhibition is 71.3% (active).

As to `NC1=C([N+](=O)[O-])C(c2ccccc2)C2=C(CCCC2=O)O1` (stereo unspecified), the inhibition is -44.3%.

Regarding `O=C1c2ccccc2NC(c2ccc(-c3cccc(Cl)c3)o2)N1O` (stereo unspecified), the inhibition was 64.1% (active).

On to `N#C/C(=C\c1ccccc1C(F)(F)F)C(=O)Nc1ccccc1F`, for which the inhibition was 4.84%.

As to `O=C(COC(=O)c1cc(-c2cccs2)nn1-c1ccccc1)Nc1cc([N+](=O)[O-])ccc1Cl`, the inhibition is -30.3%.

As for `CCOC(=O)c1cnc(-n2nc(C)cc2C)nc1-n1nc(C)cc1C`, the inhibition was -33.3%.
